In publication PMC6542364 (Journal of the American Chemical Society, 2019):

Test system: HS-5 cells
Assay: 3D cell spheroid formation from a 2D cell sheet
Assay type: cell-based
Conditions: co-incubation with pD1-B 200 μM, biotin e.g. 500 μM, 24 h
Procedure, shortened: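 HS-5 fibroblast monolayers were kept in culture medium with the test compound at 200 μM for 24 h, with medium alone as control. In the competition arm, free biotin at 500 μM was co-incubated with the test compound. Cell clustering and spheroid formation were recorded by optical imaging.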

SMILES: O=C(O)CCCC[C@@H]1SC[C@@H]2NC(=O)N[C@@H]21 [biotin]
- effect of competing biotin on pD1-B-induced cell spheroid formation: blocks the formation of cell spheroids in a concentration dependent manner
